The record followed here is ChEMBL document CHEMBL1268915, “Optimization of a series of dipeptides with a P3 threonine residue as non-covalent inhibitors of the chymotrypsin-like activity of the human 20S proteasome” (Bioorg Med Chem Lett, 2010).

The structures appear in SMILES notation. pIC50, pKi: −log10 of the molar value. Active and inactive are the calls of the source. The calls are words filed in the database; no cut-off is given here.

The target in data set [1] is Tissue-type plasminogen activator (Homo sapiens) (UniProt P00750). Briefly: Inhibition of tissue plasminogen activator at 100 uM.
For data set [2], the species on record is Homo sapiens. The data set can be described thus: Inhibition of human elastase at 100 uM.
In data set [3] the target is Plasminogen (Homo sapiens) (UniProt P00747). Briefly: Inhibition of human plasmin at 100 uM.
Data set [4] can be described thus: Cytotoxicity against human Calu6 cells assessed as cellular ATP level after 72 hrs by luminescence-based ATPlite assay. In kind it is cell-based, Calu-6. The conditions noted are these: read-out: LC50. The essentials: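 Calu6 cells, 2000 per well, incubated with compound for 72 h. Viability read as cellular ATP by luminescence (ATPlite). Values are means of at least three independent experiments.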

Data set [5] has as its target Procathepsin L (Homo sapiens) (UniProt P07711). Briefly: Inhibition of human cathepsin L at 100uM.
Data set [6] concerns the target Cathepsin B (Homo sapiens) (UniProt P07858). Briefly: Inhibition of human cathepsin B at 100uM.
The nature of data set [7]: (§1) Inhibition of TNF-alpha-induced NF-kappaB activation in human HEK293 cells after 3 hrs by luciferase reporter gene assay. In kind it is cell-based. The conditions noted are these: HEK293, 3 h. The procedure, abridged:
(§2)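 NF-κB-luciferase reporter in HEK293 cells (10,000 per well). Cells were pre-incubated with compound for 1 h, then stimulated with 10 ng/ml TNF-α for 3 h with compound still present. IC50 and percentage inhibition were reported as means of at least three independent experiments.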

The test system of another data set is HEK293. Described as §1. The data set is classed as cell-based. Details: concentration or dose not given beside the values. Particulars: dose or concentration not given here. The procedure, abridged: as §2
Data set [8] is described as follows: Inhibition of chymotrypsin-like activity of human 20s proteasome beta-1 subunit in human erythrocyte assessed as hydrolysis of Ac-WLA-AMC fluorogenic substrate.
In data set [9] the target is T1, Calpain-1 catalytic subunit (Homo sapiens) (UniProt P07384).
T1 sequence (whole entry): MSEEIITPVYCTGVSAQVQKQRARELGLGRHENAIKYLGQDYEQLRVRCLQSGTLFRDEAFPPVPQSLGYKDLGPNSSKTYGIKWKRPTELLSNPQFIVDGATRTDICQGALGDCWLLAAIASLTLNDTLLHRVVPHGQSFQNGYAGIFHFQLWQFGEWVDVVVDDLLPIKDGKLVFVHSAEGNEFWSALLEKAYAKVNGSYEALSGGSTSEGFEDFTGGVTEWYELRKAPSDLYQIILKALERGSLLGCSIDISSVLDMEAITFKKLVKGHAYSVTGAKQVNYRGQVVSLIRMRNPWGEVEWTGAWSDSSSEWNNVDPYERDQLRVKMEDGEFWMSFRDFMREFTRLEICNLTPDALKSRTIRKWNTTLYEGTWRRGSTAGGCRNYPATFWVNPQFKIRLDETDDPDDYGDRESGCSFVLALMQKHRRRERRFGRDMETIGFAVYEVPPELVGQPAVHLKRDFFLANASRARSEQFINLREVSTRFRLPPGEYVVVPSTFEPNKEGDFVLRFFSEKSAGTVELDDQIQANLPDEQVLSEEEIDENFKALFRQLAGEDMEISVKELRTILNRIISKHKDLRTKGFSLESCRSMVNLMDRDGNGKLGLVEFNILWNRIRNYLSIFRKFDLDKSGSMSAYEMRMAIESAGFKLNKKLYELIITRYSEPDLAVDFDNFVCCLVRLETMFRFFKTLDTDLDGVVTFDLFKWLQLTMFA
Briefly: Inhibition of human calpain 1 at 100 uM.

The target of data set [10] is T2, Coagulation factor XII (Homo sapiens) (UniProt P00748).
T2 sequence (whole entry): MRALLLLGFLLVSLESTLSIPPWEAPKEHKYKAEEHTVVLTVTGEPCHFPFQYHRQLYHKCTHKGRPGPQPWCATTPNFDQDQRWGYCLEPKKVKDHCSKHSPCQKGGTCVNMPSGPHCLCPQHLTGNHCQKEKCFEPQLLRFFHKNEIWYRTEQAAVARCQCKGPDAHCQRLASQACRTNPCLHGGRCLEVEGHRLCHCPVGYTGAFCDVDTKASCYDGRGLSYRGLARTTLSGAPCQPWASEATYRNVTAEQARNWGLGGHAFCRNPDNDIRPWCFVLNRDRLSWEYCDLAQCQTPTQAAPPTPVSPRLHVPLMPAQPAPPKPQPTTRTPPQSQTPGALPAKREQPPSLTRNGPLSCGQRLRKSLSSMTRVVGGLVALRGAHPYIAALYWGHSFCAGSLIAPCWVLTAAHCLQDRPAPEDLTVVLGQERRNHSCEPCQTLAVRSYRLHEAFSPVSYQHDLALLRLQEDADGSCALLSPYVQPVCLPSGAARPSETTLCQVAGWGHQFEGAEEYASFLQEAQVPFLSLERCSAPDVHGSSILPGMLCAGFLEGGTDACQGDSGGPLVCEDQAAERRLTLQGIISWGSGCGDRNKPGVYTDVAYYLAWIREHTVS
Briefly: Inhibition of human coagulation factor beta 12a at 100 uM.

Data set [11] can be described thus: Binding affinity to chymotrypsin-like activity of 20S proteasome.
For the next data set, the target named is Trypsin (Homo sapiens) (UniProt P07477+P07478+P35030). Briefly: Inhibition of human trypsin at 100 uM. The data set is classed as protein assay.
For data set [12], the species on record is Homo sapiens. Briefly: Inhibition of human chymotrypsin at 100 uM.
Data set [13] has as its target Prothrombin (Homo sapiens) (UniProt P00734). The data set can be described thus: Inhibition of human thrombin at 100 uM.
A short description of data set [14]: Inhibition of chymotrypsin-like activity of human 20s proteasome beta2 subunit in human erythrocyte assessed as hydrolysis of Ac-WLA-AMC fluorogenic substrate.
Data set [15] in a line: Inhibition of chymotrypsin-like activity of human 20s proteasome beta5 subunit in human erythrocyte assessed as hydrolysis of Ac-WLA-AMC fluorogenic substrate.

Chain of Plasminogen (Homo sapiens) (P00747 97-580 limits assumed): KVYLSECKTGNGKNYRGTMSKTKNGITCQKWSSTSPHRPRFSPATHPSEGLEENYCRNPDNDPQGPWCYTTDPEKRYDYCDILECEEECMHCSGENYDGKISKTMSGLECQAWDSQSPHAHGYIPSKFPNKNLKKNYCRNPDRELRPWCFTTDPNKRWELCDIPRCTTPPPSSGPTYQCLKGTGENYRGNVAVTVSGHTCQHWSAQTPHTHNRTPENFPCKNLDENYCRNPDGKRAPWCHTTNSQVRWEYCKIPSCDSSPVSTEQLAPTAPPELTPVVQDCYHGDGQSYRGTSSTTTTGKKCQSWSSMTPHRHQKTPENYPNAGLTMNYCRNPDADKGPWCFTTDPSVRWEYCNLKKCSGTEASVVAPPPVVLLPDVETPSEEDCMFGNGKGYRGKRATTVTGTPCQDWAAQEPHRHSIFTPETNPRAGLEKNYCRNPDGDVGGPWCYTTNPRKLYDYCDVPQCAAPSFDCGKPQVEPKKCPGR
Chain of Plasminogen (Homo sapiens) (P00747 581-810 limits assumed): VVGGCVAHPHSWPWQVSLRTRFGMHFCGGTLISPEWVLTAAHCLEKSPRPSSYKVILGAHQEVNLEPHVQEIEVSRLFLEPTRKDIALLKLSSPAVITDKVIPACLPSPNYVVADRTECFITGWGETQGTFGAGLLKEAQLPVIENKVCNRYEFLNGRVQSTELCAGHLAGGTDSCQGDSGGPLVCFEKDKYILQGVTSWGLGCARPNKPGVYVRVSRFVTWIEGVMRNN
Chain of Procathepsin L (Homo sapiens) (P07711 114-333 limits assumed): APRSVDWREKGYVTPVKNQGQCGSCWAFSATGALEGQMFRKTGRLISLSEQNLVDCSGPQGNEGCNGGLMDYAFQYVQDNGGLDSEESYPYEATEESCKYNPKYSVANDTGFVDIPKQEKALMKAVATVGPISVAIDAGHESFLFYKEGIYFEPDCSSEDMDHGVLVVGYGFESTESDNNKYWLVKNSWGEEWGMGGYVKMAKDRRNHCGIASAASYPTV
Chain of Tissue-type plasminogen activator (Homo sapiens) (P00750 36-562 limits assumed): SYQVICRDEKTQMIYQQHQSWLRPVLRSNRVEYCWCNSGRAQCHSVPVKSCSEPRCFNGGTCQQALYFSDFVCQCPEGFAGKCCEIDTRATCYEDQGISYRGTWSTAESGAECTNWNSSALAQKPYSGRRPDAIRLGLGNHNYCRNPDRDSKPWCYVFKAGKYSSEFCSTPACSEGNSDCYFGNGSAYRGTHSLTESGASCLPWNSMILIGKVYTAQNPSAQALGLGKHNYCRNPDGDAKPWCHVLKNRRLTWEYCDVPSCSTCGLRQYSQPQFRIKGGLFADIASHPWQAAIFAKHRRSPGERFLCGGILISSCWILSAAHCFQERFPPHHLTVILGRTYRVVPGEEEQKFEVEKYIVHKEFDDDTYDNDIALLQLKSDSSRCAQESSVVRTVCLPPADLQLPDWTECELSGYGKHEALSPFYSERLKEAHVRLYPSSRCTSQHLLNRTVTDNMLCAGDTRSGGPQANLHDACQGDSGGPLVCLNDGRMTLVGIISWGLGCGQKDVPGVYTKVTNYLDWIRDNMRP

For the compound `CC(C)C[C@H](NC(=O)[C@H](Cc1ccccc1)NC(=O)c1cnccn1)B(O)O` [BORTEZOMIB], the inhibition entry (in data set [1]; in the data set listed under Homo sapiens [2]; in [3]; in [5]; in data set [6]; in [9]) was “Active” in each case. Further, the inhibition result (in data set [10]; at Trypsin (Homo sapiens); in the data set filed under Homo sapiens [12]; in data set [13]) was “Active” throughout. Moreover, the CC50 at 72 h in [4] was found to be 6.1 nM. The pIC50 in [7] was 8.00; in [8], less than 4.70; in data set [14], less than 4.70. This compound yielded an inhibition in the data set on HEK293 of 100%. Also, in [11], the negative logarithm of the Ki (pKi) was 9.26.

Consider `Cc1ccc(CNC(=O)[C@H](CCc2ccccc2)NC(=O)[C@@H](NC(=O)C(C)(C)Oc2ccccc2Cl)[C@@H](C)O)cc1`, for which the inhibition result (in [1]; in the data set filed under Homo sapiens [2]; in data set [3]; in data set [5]; in data set [6]; in data set [9]) was “Active” throughout. Further, the inhibition entry (in data set [10]; on Trypsin (Homo sapiens); in the data set listed under Homo sapiens [12]; in [13]) was “Active” each time. In data set [4], the CC50 at 72 h is 1500 nM. The pIC50 was 6.16 in data set [7], less than 4.70 in data set [8], less than 4.70 in data set [14] and 7.12 in data set [15]. Besides, the inhibition with HEK293 was found to be 97%.

`Cc1ccc(CNC(=O)[C@H](CCc2ccccc2)NC(=O)[C@@H](NC(=O)Cc2cccc(Oc3ccccc3)c2)[C@@H](C)O)cc1`: the inhibition result (in [1]; in the data set filed under Homo sapiens [2]; in data set [3]; in data set [5]; in data set [6]; in data set [9]) was “Active” throughout. Also, the inhibition entry (in [10]; on Trypsin (Homo sapiens); in the data set listed under Homo sapiens [12]; in data set [13]) was “Active” each time. For the same compound, in data set [4], the CC50 at 72 h was determined as 15000 nM. For the same compound, the pIC50 is 4.62 in [7], less than 4.70 in data set [8], less than 4.70 in data set [14] and 6.35 in data set [15]. Further, the inhibition with HEK293 is 30%.

Turning to `C[C@@H](O)[C@H](NC(=O)c1ccc(OCc2ccccc2)cc1)C(=O)N[C@@H](CCc1ccccc1)C(=O)NCc1ccccc1Cl`, the inhibition result (in data set [1]; in the data set listed under Homo sapiens [2]; in data set [3]; in [5]; in data set [6]; in data set [9]) was “Active” throughout. In addition, the inhibition result (in [10]; at Trypsin (Homo sapiens); in the data set listed under Homo sapiens [12]; in [13]) was “Active” throughout. Further, the CC50 at 72 h in [4] was 290 nM. Moreover, the pIC50 was 7.54 in data set [7], less than 4.70 in data set [8], less than 4.70 in data set [14] and 7.89 in [15]. The compound further yielded an inhibition with HEK293 of 87%.

`C[C@@H](O)[C@H](NC(=O)c1ccc(OCc2ccccc2)cc1)C(=O)N[C@@H](CCc1ccccc1)C(=O)NCc1cccc(Cl)c1`: the inhibition result (in [1]; in the data set filed under Homo sapiens [2]; in data set [3]; in data set [5]; in [6]; in data set [9]) was “Active” each time. For the same compound, the inhibition entry (in data set [10]; at Trypsin (Homo sapiens); in the data set listed under Homo sapiens [12]; in data set [13]) was “Active” in each case. Further, in data set [4], the CC50 at 72 h was more than 25000 nM. Further, the pIC50 was 4.82 in [7], less than 4.70 in [8], less than 4.70 in [14] and 6.68 in data set [15]. The compound further yielded an inhibition with HEK293 of 44%.

Take `COc1ccc2c(c1)CC(C(=O)N[C@H](C(=O)N[C@@H](CCc1ccccc1)C(=O)NCc1ccc(C)cc1)[C@@H](C)O)CC2` (stereo partly drawn): the inhibition result (in data set [1]; in the data set filed under Homo sapiens [2]; in data set [3]; in data set [5]; in data set [6]; in [9]) was “Active” throughout. The inhibition result (in data set [10]; at Trypsin (Homo sapiens); in the data set filed under Homo sapiens [12]; in data set [13]) was “Active” each time. Moreover, in data set [4], the CC50 at 72 h came out at 2300 nM. Moreover, the negative-log IC50 (pIC50) in data set [7] is 7.02; in data set [8], less than 4.70; in data set [14] it was less than 4.70; in data set [15] it was 7.70. In the data set on HEK293, this compound had an inhibition of 89%.

Take `COC[C@H](NC(=O)Cc1cccc(OCc2ccccc2)c1)C(=O)N[C@@H](CCc1ccccc1)C(=O)NCc1ccc(C)cc1`: the inhibition entry (in data set [1]; in the data set listed under Homo sapiens [2]; in [3]; in data set [5]; in data set [6]; in data set [9]) was “Active” throughout. Further, the inhibition entry (in data set [10]; on Trypsin (Homo sapiens); in the data set listed under Homo sapiens [12]; in [13]) was “Active” in each case. Also, the CC50 at 72 h in data set [4] worked out at 220 nM. The pIC50 in [7] is 6.47; in data set [8] it was less than 4.70; in data set [14], less than 4.70; in data set [15] it was 7.13. This compound showed an inhibition in the data set with HEK293 of 78%.

With `COC[C@H](NC(=O)Cc1cccc(Oc2ccccc2)c1)C(=O)N[C@@H](CCc1ccccc1)C(=O)NCc1ccc(C)cc1`, the inhibition result (in data set [1]; in the data set listed under Homo sapiens [2]; in data set [3]; in [5]; in data set [6]; in data set [9]) was “Active” each time. The inhibition entry (in data set [10]; on Trypsin (Homo sapiens); in the data set filed under Homo sapiens [12]; in data set [13]) was “Active” each time. The CC50 at 72 h in data set [4] is more than 25000 nM. For the same compound, the pIC50 in data set [7] was 5.21; in data set [8], less than 4.70; in [14], less than 4.70; in data set [15] it was 6.26. This compound also yielded an inhibition in the data set on HEK293 of 40%.
